Assay outcomes: PubChem BioAssay, several laboratories
NR2E3 ag-1: agonists of human NR2E3 nuclear receptor | CHO-S Gal4-NCOR/VP16-NR2E3 two-hybrid, luciferase | actives 0.35% (n = 360,000) | AID 602229 | Q9Y5X4 | inhibition of corepressor binding, % at 3.98 µM;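 active = inhibition above the mean of all tested compounds plus 3 SD, cut at about 70% in these data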;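 note: 0% = DMSO with NR2E3 transfected cells and 100% = cells lacking NR2E3 construct; higher means lower luciferase signal from less NR2E3 corepressor binding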
Target sequence (Q9Y5X4 whole entry, looked up, the tested form may be a part): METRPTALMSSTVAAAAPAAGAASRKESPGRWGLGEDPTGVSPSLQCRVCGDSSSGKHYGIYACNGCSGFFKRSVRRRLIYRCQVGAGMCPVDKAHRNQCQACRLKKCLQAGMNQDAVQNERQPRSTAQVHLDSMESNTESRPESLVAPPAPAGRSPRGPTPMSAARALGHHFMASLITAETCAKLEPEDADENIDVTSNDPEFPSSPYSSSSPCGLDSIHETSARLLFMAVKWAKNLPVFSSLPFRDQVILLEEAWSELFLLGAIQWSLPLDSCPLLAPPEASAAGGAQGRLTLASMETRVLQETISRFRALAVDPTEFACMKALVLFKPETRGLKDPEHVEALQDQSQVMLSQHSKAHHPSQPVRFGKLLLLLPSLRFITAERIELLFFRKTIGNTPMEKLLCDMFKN
DAGLB inhibitor: diacylglycerol lipase beta (human) inhibition; AID 504411; Q8NCG7; inhibition, % at 5.17 µM; actives 0.059% (n = 340,000); HEK293T DAGLB membrane lysate, EnzChek fluorogenic substrate; in the data active = inhibition above about 34%;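 note: 0% = enzyme with vehicle and 100% = wells lacking enzyme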
NR2E3 ag-2: activates human photoreceptor nuclear receptor NR2E3; GST-NR2E3/biotin-RetCOR TR-FRET, 1536-well; inhibition of corepressor binding, % at 4.78 µM; Q9Y5X4; AID 2300; actives 0.12% (n = 320,000);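 active = percent inhibition above the cutoff of mean plus 3 SD of all tested compounds, set per screening campaign, cut at about 20% in these data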;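 note: 0% = DMSO wells and 100% = biotin wells as full block of FRET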
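system = GST-tagged NR2E3 plus biotinylated RetCOR corepressor | input = 1.35 nM GST-NR2E3 | also added = 7 nM biotin-RetCOR | schedule = 5 h incubation at 4 °C | measured by = TR-FRET with europium anti-GST and streptavidin-D2, 340 nm excitation | read-out = percent loss of FRET ratio relative to control wells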
MT1-MMP act inh: inhibitors of human MT1-MMP activation; HT1080 RFP-PRO-GFP cells, GFP/RFP ratio fluorescence, overnight; percent of plate control window, DMSO zero; GFP/RFP ratio change, % at 20 µM; actives 0.061% (n = 360,000); AID 651647;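 active = GFP/RFP ratio change of at least 30% with cell ATP level not reduced by more than half and red fluorescence within 50% of control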
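Assay system: RFP-PRO-GFP reporter HT1080 cells; read-out basis: GFP/RFP fluorescence ratio; benchmarks: DMSO wells and RFP-L50D-GFP cells; doses: 20 µM single dose, 1% DMSO; schedule: overnight cell settling, then overnight compound exposure, 37 °C, 5% CO2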
Vif inh: blocks HIV Vif function. HEK293T cells, Vif self-association by quenched fluorescence, imaging, 24 h. inhibition, % at 7.49 µM. actives 0.35% (n = 340,000). AID 602346; in the data active = inhibition above about 50%, passing the limit was not always enough
HCV core dimer: HCV core protein dimerization inhibition. actives 0.33% (n = 300,000). TR-FRET GST/Flag-core106 dimerization, 1536-well. inhibition, % at 5 µM;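 active = inhibition above the mean of all tested compounds plus 3 SD, set per screening campaign, cut at about 45% in these data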
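Assay system – GST-tagged and Flag-tagged HCV core protein residues 1-106 · Quantity – core106 proteins, GST 13.5 nM and Flag 17 nM · Benchmarks – unlabelled core106 and no-GST-core106 wells · Read-out basis – percent inhibition of core106 dimerization signal · Detection – time-resolved FRET, ex 340 nm, em 617 and 671 nm · Schedule – 4 h at 22.5 °C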
* hit, by the source's call; ! = not confirmed by another sample. Rows were chosen to be rich in hits. Some 1.1% of all compounds tested hit in one or more screens of this group.

Results for O=C1c2ccccc2C(=O)N1CSc1ncccn1 ?
NR2E3 ag-1: -15.2; DAGLB inhibitor: -0.4; NR2E3 ag-2: 0.8; MT1-MMP act inh: 5.7; Vif inh: -16.5; HCV core dimer: -1.8

Results for O=C(NCc1ccco1)c1nc2nc(-c3cccs3)cc(C(F)(F)F)n2n1 ?
NR2E3 ag-1: 3.5; DAGLB inhibitor: -3.7; NR2E3 ag-2: 3.0; MT1-MMP act inh: 1.6; Vif inh: -2.8; HCV core dimer: 20.3

Results for COc1ccc(/C=N\Nc2ncc(F)c(N3CCOCC3)n2)cc1OC ?
NR2E3 ag-1: -7.8; DAGLB inhibitor: 0.7; NR2E3 ag-2: -0.8; MT1-MMP act inh: 1.7; Vif inh: -6.7; HCV core dimer: -0.9

How did O=C(CNC(=O)c1sc2ccccc2c1Cl)Nc1ccccc1F do in these assays?
NR2E3 ag-1: -44.5; DAGLB inhibitor: -9.3; NR2E3 ag-2: 6.0; MT1-MMP act inh: -1.4; Vif inh: 0.0; HCV core dimer: 4.2

What do the screens show for `COc1ccc(CCn2c(O)cc3nn(-c4nc5ccccc5s4)c(=O)c-3c2C)cc1`?
NR2E3 ag-1: -6.7; DAGLB inhibitor: 17.4; NR2E3 ag-2: -0.5; MT1-MMP act inh: -3.1; Vif inh: -7.8; HCV core dimer: 60.0*

How did O=C(c1ccc2nc(-c3ccco3)c(-c3ccco3)nc2c1)N1CCN(c2ncccn2)CC1 do in these assays?
NR2E3 ag-1: -20.7; DAGLB inhibitor: 3.0; NR2E3 ag-2: 5.4; MT1-MMP act inh: 7.4; Vif inh: -5.1; HCV core dimer: 62.5*

Results for CC[C@H](C)/C=C(C)/C=C/C(=O)Cc1cc(O)c(C)c(O)c1C=O ?
NR2E3 ag-1: -16.2; DAGLB inhibitor: 7.5; NR2E3 ag-2: 0.7; MT1-MMP act inh: 6.2; Vif inh: -1.8; HCV core dimer: 67.0*

What do the screens show for `CCCCNC(=O)C1C(c2ccc(C(F)(F)F)cc2)=Nc2ccccc2N1C(=O)c1cccc2ccccc12` (stereo unspecified)?
MT1-MMP act inh: -20.7

What do the screens show for `O=C1C=CC(=O)c2c(O)c(N3CCN(CCO)CC3)c(Cl)c(O)c21`?
NR2E3 ag-1: -19.6; DAGLB inhibitor: 4.0; MT1-MMP act inh: -6.1; Vif inh: 127.4*

How did Cc1ccc2c(c1)C(=O)CCN2 do in these assays?
NR2E3 ag-1: -12.7; DAGLB inhibitor: -0.8; NR2E3 ag-2: 5.1; MT1-MMP act inh: 1.8; Vif inh: 50.6*; HCV core dimer: 7.1

Results for FC(F)(F)c1nc(-c2ccncc2)ncc1-c1nnnn1-c1ccccc1 ?
NR2E3 ag-1: 14.8; DAGLB inhibitor: 1.3; NR2E3 ag-2: -0.3; MT1-MMP act inh: -4.4; Vif inh: -1.4; HCV core dimer: -1.4

How did NC(=O)c1cnn(Cc2ccc(Cl)cc2)c1N do in these assays?
NR2E3 ag-1: 1.6; DAGLB inhibitor: -2.1; NR2E3 ag-2: 5.1; MT1-MMP act inh: -128.4; Vif inh: -16.2; HCV core dimer: 1.8

Results for CC(=O)Nc1ccc(/C(N=Nc2ccccc2)=N/N=C(N)N)cc1 ?
NR2E3 ag-1: -147.9; DAGLB inhibitor: 3.0; MT1-MMP act inh: 6.3; Vif inh: 2.5

What do the screens show for `O=C(Cc1ccc(Cl)cc1)Nc1ccncc1`?
NR2E3 ag-1: 9.4; DAGLB inhibitor: 0.8; NR2E3 ag-2: 4.1; MT1-MMP act inh: -8.4; Vif inh: -7.7; HCV core dimer: 1.0

What do the screens show for `Cc1cccc2nc(C(=O)Nc3cc(Cl)ccc3-n3cncn3)cn12`?
NR2E3 ag-1: -42.9; DAGLB inhibitor: -1.8; NR2E3 ag-2: 5.8; MT1-MMP act inh: 2.4; Vif inh: 75.2*

What do the screens show for `COc1ccc(NC(=S)N2CCN(C/C=C/c3ccccc3)CC2)cc1OC`?
NR2E3 ag-1: 8.5; DAGLB inhibitor: 2.3; NR2E3 ag-2: -1.8; MT1-MMP act inh: 6.0; Vif inh: 64.6*; HCV core dimer: 0.2

What do the screens show for `CC1=C(C(=O)Nc2ccccc2C)C(c2ccc(C)o2)n2c(s/c(=C/c3ccccc3)c2=O)=N1` (stereo unspecified)?
NR2E3 ag-1: -26.6; DAGLB inhibitor: 2.7; NR2E3 ag-2: 0.6; MT1-MMP act inh: -6.1; HCV core dimer: 47.7*

What do the screens show for `COc1cc(OC)c(NC(=O)c2ccc3c(SCC(=O)O)c4c(nc3c2)CCCC4)cc1Cl`?
NR2E3 ag-1: -22.1; DAGLB inhibitor: 3.5; NR2E3 ag-2: 0.7; MT1-MMP act inh: 3.4; Vif inh: -5.1; HCV core dimer: 46.9*

What do the screens show for `CN(C)CCCNCCCNC(=O)c1ccco1`?
NR2E3 ag-1: -2.4; DAGLB inhibitor: -1.7; NR2E3 ag-2: -0.4; MT1-MMP act inh: -5.2; Vif inh: 64.8*!; HCV core dimer: 3.3

What do the screens show for `N#C/C(=C\c1ccc([N+](=O)[O-])o1)C(=O)Nc1ccc(F)cc1`?
NR2E3 ag-1: -16.4; DAGLB inhibitor: 8.0; NR2E3 ag-2: 2.9; MT1-MMP act inh: -25.6; Vif inh: 8.2; HCV core dimer: 35.1

What do the screens show for `O=C(Nc1ccc(NC(=S)NC(=O)C(c2ccccc2)c2ccccc2)cc1)c1ccccc1`?
NR2E3 ag-1: -1.8; DAGLB inhibitor: 0.8; NR2E3 ag-2: -2.4; MT1-MMP act inh: -18.6; Vif inh: 21.5; HCV core dimer: 57.0*

How did CC(C)[C@H](NC(=O)c1ccccc1F)C(=O)Nc1ccc2c(c1)OCO2 do in these assays?
NR2E3 ag-1: -1.9; DAGLB inhibitor: -0.4; NR2E3 ag-2: -1.2; MT1-MMP act inh: -3.0; Vif inh: -3.6

Results for COc1ccc(NC(=O)Cn2nnc(C(=O)Nc3ccccc3C)c2N)cc1 ?
NR2E3 ag-1: 9.7; DAGLB inhibitor: -1.5; NR2E3 ag-2: 1.9; MT1-MMP act inh: -0.8; Vif inh: 53.4*; HCV core dimer: -2.4

What do the screens show for `CCCOC(=O)C[N+](C)(C)CCOC1CC2CCC1(C)C2(C)C` (stereo unspecified)?
NR2E3 ag-1: 9.3; DAGLB inhibitor: 0.6; NR2E3 ag-2: 1.2; MT1-MMP act inh: -1.5; Vif inh: 63.3*; HCV core dimer: -5.4

Results for CSc1ccc(CN2CCC2(C)C(=O)Nc2ccc3c(c2)OCO3)cc1 (stereo unspecified) ?
NR2E3 ag-1: -2.3; MT1-MMP act inh: -4.9; Vif inh: 11.9

Results for CN(C)c1ccc(/C=C/C(=O)c2ccc(O)cc2)cc1 ?
NR2E3 ag-1: -105.4; DAGLB inhibitor: -91.8; MT1-MMP act inh: -120.5; Vif inh: 83.4*

Results for CN(C)c1ccc(-c2csc(C(C)(O)c3ccccc3)n2)cc1 (stereo unspecified) ?
NR2E3 ag-1: -72.0; MT1-MMP act inh: -5.7; Vif inh: -3.8

What do the screens show for `Cc1ccc([C@H]2C(C(=O)O)=CC[C@@H](c3ccc(Cl)cc3)N2S(=O)(=O)c2ccc(C)cc2)cc1`?
NR2E3 ag-1: 25.6; DAGLB inhibitor: 3.3; MT1-MMP act inh: -6.5

What do the screens show for `NC(=O)CC(NC(=O)c1ccc(Br)cc1)c1ccc(NC2CCCCCCC2)c([N+](=O)[O-])c1` (stereo unspecified)?
NR2E3 ag-1: -35.9; DAGLB inhibitor: 26.7; NR2E3 ag-2: 1.5; MT1-MMP act inh: 19.3; Vif inh: 2.8; HCV core dimer: 12.9

Results for COc1cccc(-c2ccc(SCC(=O)N3CCc4ccccc43)nn2)c1 ?
NR2E3 ag-2: 0.3; HCV core dimer: 11.4
